Measured values from publication PMC11208914 (Biochemistry and Biophysics Reports, 2024).
“Also recorded” adds a separate entry of the source. Like-named read-outs stand apart in the source and are kept apart here.

Key:
ZIKV PF13 = assay type: cell-based, Zika virus; details: FACS; for reduction in infection: virus treated before infection of HMC3 cells
Method in brief: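 HMC3 cells were seeded at 4.10^4 cells/well the day before. ZIKV PF13 (MOI 1.5) was preincubated with ½ dilutions of peptide (50 to 3 μg/ml) for 1 h at 37 °C, then added to cells for 1.5 h at 37 °C before medium replacement; duplicates. Trypsinized cells were fixed and permeabilized (30 min, 4 °C), stained with 4G2 anti-envelope antibody (1/500) and Alexa488 secondary (1/1000), then analysed by flow cytometry.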

HeLa cells = test: CellTiter-Glo cell viability test, HeLa cells; assay type: cell-based
Method in brief: (§1)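 HMC3 or HeLa cells were grown in DMEM with L-glutamine, 10 % FCS and 1 % penicillin/streptomycin, then seeded at 10^4 cells/well. Peptide in ½ dilutions (100 to 1.5 μg/ml) was added for 2 h at 37 °C and 5 % CO2. Medium was then replaced with DMEM/10 % FCS for 24 h, with untreated cells as control. ATP was read by CellTiter-Glo luminescence, in triplicate.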

HMC3 cells = test: CellTiter-Glo cell viability test, HMC3 cells; assay type: cell-based; details: Fig. 2; for cytotoxic effect on HMC3 cells at 100 μg/ml: about 100 μg/ml
Method in brief: as §1

Sequence | reduction in infection (ZIKV PF13; 6.25 μg/ml) | viability of HeLa cells at 100 μg/ml (HeLa cells) | concentration at which the peptide exhibits cytotoxicity to HeLa cells (HeLa cells; Fig. 3) | concentration at which the peptide remained non-toxic to HMC3 cells (HMC3 cells) | cytotoxic effect on HMC3 cells at 100 μg/ml (HMC3 cells) | reduction in infection (ZIKV PF13; 3 μg/ml) | effect on ZIKV PF13 infection (ZIKV PF13; non-cytotoxic concentrations 50 to 3 μg/ml, HMC3 cells) | cytotoxicity to HeLa cells (HeLa cells; even at high concentrations, Fig. 3)
ALWKTLLKKVLKAAAKAALKAVLVGAKA [K4K20K27S4] | Approximately 90% | 18% | 50 µg/mL | about 12.5 μg/ml | exhibited cytotoxicity | – | – | –
ALWKTLLKKVLKAAAKAALKAVLVGANA [K4K20S4] | – | approximately 1% | around 25 μg/ml | about 12.5 μg/ml | exhibited cytotoxicity | Approximately 90% | – | –
GLKKKIKEVGKEAAKAAAKAAGKAALGAVSEAV [K3K4B2] | – | – | – | – | no cytotoxic effects | – | increased the infection | non-cytotoxic; also recorded: did not exhibit any toxic effects
